How the values were obtained:
[1] = Cytotoxicity against human breast cancer cells at 10 uM after 48 hrs; type: functional; settings: Cancer cell lines
How it was run: (§1)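 Single-dose primary screen in the NCI 60 human tumour cell line panel, run at the NCI facility. The panel covers nine subpanels: leukaemia, non-small cell lung, colon, CNS, melanoma, ovarian, renal, prostate and breast. Read-out was percent growth of treated cells, shown as a mean graph and reported as percent growth inhibition.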

[2] = Growth inhibition of human EKVX cells at 10 uM after 48 hrs; type: functional; settings: read-out: GI; how it was run: as §1
[3] = Growth inhibition of human SF539 cells at 10 uM after 48 hrs; type: functional; settings: SF-539, 48 h, read-out: GI
How it was run: (§2)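 NCI 60-cell-line disease-oriented human tumor panel, single-dose primary screen at 10 µM. Data given as mean-graph percent growth of treated cells, reported as percent growth inhibition (GI %).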

[4] = test system: HOP-62; assay: Growth inhibition of human HOP62 cells at 10 uM after 48 hrs; type: functional; settings: HOP-62, 48 h, read-out: GI; how it was run: as §1
[5] = test system: SR; assay: Growth inhibition of human SR cells at 10 uM after 48 hrs; type: functional; settings: read-out: GI; how it was run: as §2
[6] = Growth inhibition of human UO31 cells at 10 uM after 48 hrs; type: functional; settings: UO-31, 48 h, read-out: GI; how it was run: as §2
[7] = Cytotoxicity against human leukemia cells at 10 uM after 48 hrs; type: functional; settings: Leukemia cell
[8] = Cytotoxicity against human renal cancer cells at 10 uM after 48 hrs; type: functional; settings: Cancer cell lines
[9] = test system: ACHN; assay: Growth inhibition of human ACHN cells at 10 uM after 48 hrs; type: functional; settings: read-out: GI; how it was run: as §1
[10] = test system: NCI-H460; assay: Growth inhibition of human NCI-H460 cells at 10 uM after 48 hrs; type: functional; settings: NCI-H460, 48 h, read-out: GI; how it was run: as §1
[11] = test system: SF-268; assay: Growth inhibition of human SF268 cells at 10 uM after 48 hrs; type: functional; settings: SF-268, 48 h, read-out: GI; how it was run: as §2
[12] = test system: A549; assay: Growth inhibition of human A549 cells at 10 uM after 48 hrs; type: functional; settings: A549, 48 h, read-out: GI; how it was run: as §1
[13] = test system: U-251; assay: Growth inhibition of human U251 cells at 10 uM after 48 hrs; type: functional; settings: U-251, 48 h, read-out: GI; how it was run: as §2
[14] = Cytotoxicity against human CNS cancer cells at 10 uM after 48 hrs; type: functional; settings: Cancer cell lines
[15] = test system: DU-145; assay: Growth inhibition of human DU145 cells at 10 uM after 48 hrs; type: functional; settings: DU-145, 48 h, read-out: GI; how it was run: as §1
[16] = test system: OVCAR-3; assay: Growth inhibition of human OVCAR3 cells at 10 uM after 48 hrs; type: functional; settings: OVCAR-3, 48 h, read-out: GI; how it was run: as §1
[17] = test system: MDA-MB-231; assay: Growth inhibition of human MDA-MB-231 cells at 10 uM after 48 hrs; type: functional; settings: MDA-MB-231, 48 h, read-out: GI; how it was run: as §1
[18] = test system: TK-10; assay: Growth inhibition of human TK10 cells at 10 uM after 48 hrs; type: functional; settings: TK-10, 48 h, read-out: GI; how it was run: as §2
[19] = Growth inhibition of human NCI-ADR-RES cells at 10 uM after 48 hrs; type: functional; settings: read-out: GI; how it was run: as §1
[20] = Growth inhibition of human HOP92 cells at 10 uM after 48 hrs; type: functional; settings: HOP-92, 48 h, read-out: GI; how it was run: as §1
[21] = test system: MDA-MB-435; assay: Growth inhibition of human MDA-MB-435 cells at 10 uM after 48 hrs; type: functional; settings: MDA-MB-435, 48 h, read-out: GI; how it was run: as §1
[22] = test system: OVCAR-8; assay: Growth inhibition of human OVCAR8 cells at 10 uM after 48 hrs; type: functional; settings: OVCAR-8, 48 h, read-out: GI; how it was run: as §1
[23] = Cytotoxicity against human colon cancer cells at 10 uM after 48 hrs; type: functional; settings: Cancer cell lines; how it was run: as §1
[24] = test system: NCI-H23; assay: Growth inhibition of human NCI-H23 cells at 10 uM after 48 hrs; type: functional; settings: NCI-H23, 48 h, read-out: GI; how it was run: as §1
[25] = test system: SNB-75; assay: Growth inhibition of human SNB75 cells at 10 uM after 48 hrs; type: functional; settings: SNB-75, 48 h, read-out: GI; how it was run: as §2
[26] = test system: SK-OV-3; assay: Growth inhibition of human SKOV3 cells at 10 uM after 48 hrs; type: functional; settings: SK-OV-3, 48 h, read-out: GI; how it was run: as §2
[27] = Cytotoxicity against human prostate cancer cells at 10 uM after 48 hrs; type: functional; settings: Cancer cell lines
[28] = Cytotoxicity against human melanoma cells at 10 uM after 48 hrs; type: functional; settings: Melanoma cell; how it was run: as §1
[29] = target: T1, Dihydrofolate reductase (Bos taurus, UniProt P00376); assay: Inhibition of bovine liver DHFR measured for every 1 min of 10 mins
T1 sequence (P00376 whole entry): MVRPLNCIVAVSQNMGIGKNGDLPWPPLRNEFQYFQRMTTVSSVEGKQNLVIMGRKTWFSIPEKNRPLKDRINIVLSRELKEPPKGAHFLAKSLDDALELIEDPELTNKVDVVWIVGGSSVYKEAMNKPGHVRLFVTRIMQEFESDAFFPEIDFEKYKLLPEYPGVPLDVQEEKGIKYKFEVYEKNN

[30] = Growth inhibition of human OVCAR5 cells at 10 uM after 48 hrs; type: functional; settings: OVCAR-5, 48 h, read-out: GI; how it was run: as §1
[31] = test system: SF-295; assay: Growth inhibition of human SF295 cells at 10 uM after 48 hrs; type: functional; settings: SF-295, 48 h, read-out: GI; how it was run: as §2
[32] = test system: A498; assay: Growth inhibition of human A498 cells at 10 uM after 48 hrs; type: functional; settings: A498, 48 h, read-out: GI; how it was run: as §1
[33] = test system: NCI-H322M; assay: Growth inhibition of human NCI-H322M cells at 10 uM after 48 hrs; type: functional; settings: read-out: GI; how it was run: as §1
[34] = test system: UACC-62; assay: Growth inhibition of human UACC62 cells at 10 uM after 48 hrs; type: functional; settings: UACC-62, 48 h, read-out: GI; how it was run: as §2
[35] = test system: IGROV-1; assay: Growth inhibition of human IGROV1 cells at 10 uM after 48 hrs; type: functional; settings: IGROV-1, 48 h, read-out: GI; how it was run: as §1
[36] = test system: K562; assay: Growth inhibition of human K562 cells at 10 uM after 48 hrs; type: functional; settings: K562, 48 h, read-out: GI; how it was run: as §1
[37] = test system: PC-3; assay: Growth inhibition of human PC3 cells at 10 uM after 48 hrs; type: functional; settings: PC-3, 48 h, read-out: GI; how it was run: as §1
[38] = Growth inhibition of human UACC257 cells at 10 uM after 48 hrs; type: functional; settings: UACC-257, 48 h, read-out: GI; how it was run: as §2
[39] = test system: SK-MEL-28; assay: Growth inhibition of human SK-MEL-28 cells at 10 uM after 48 hrs; type: functional; settings: SK-MEL-28, 48 h, read-out: GI; how it was run: as §2
[40] = test system: T47D; assay: Growth inhibition of human T47D cells at 10 uM after 48 hrs; type: functional; settings: read-out: GI; how it was run: as §2
[41] = test system: SNB-19; assay: Growth inhibition of human SNB19 cells at 10 uM after 48 hrs; type: functional; settings: SNB-19, 48 h, read-out: GI; how it was run: as §2
[42] = Growth inhibition of human Hs 578T cells at 10 uM after 48 hrs; type: functional; settings: read-out: GI; how it was run: as §1
[43] = Growth inhibition of human OVCAR4 cells at 10 uM after 48 hrs; type: functional; settings: OVCAR-4, 48 h, read-out: GI; how it was run: as §1
[44] = test system: SK-MEL-2; assay: Growth inhibition of human SK-MEL-2 cells at 10 uM after 48 hrs; type: functional; settings: SK-MEL-2, 48 h, read-out: GI; how it was run: as §2
[45] = test system: SN12C; assay: Growth inhibition of human SN12C cells at 10 uM after 48 hrs; type: functional; settings: read-out: GI; how it was run: as §2
[46] = test system: KM12; assay: Growth inhibition of human KM12 cells at 10 uM after 48 hrs; type: functional; settings: KM12, 48 h, read-out: GI; how it was run: as §1
[47] = test system: 786-0; assay: Growth inhibition of human 786-0 cells at 10 uM after 48 hrs; type: functional; settings: 786-0, 48 h, read-out: GI; how it was run: as §1
[48] = test system: SK-MEL-5; assay: Growth inhibition of human SK-MEL-5 cells at 10 uM after 48 hrs; type: functional; settings: SK-MEL-5, 48 h, read-out: GI; how it was run: as §2
[49] = test system: MCF7; assay: Growth inhibition of human MCF7 cells at 10 uM after 48 hrs; type: functional; settings: MCF7, 48 h, read-out: GI; how it was run: as §1
[50] = Cytotoxicity against human non-small cell lung cancer cells at 10 uM after 48 hrs; type: functional; settings: Cancer cell lines; how it was run: as §1
[51] = test system: CAKI-1; assay: Growth inhibition of human CAKI-1 cells at 10 uM after 48 hrs; type: functional; settings: CAKI-1, 48 h, read-out: GI; how it was run: as §1
[52] = read-out: LC50 (the source's name)

SMILES: COc1ccc(/C=C2\CCCc3c2nc(C)nc3-c2ccc(OC)c(OC)c2)cc1OC
- GI50 [1]: 15.7 µM
- LC50 (concentration killing 50% of cells) [1]: 99.2 µM
- TGI [1]: 80.6 µM
- inhibition of growth at 10 µM [2]: < 30%
- inhibition of growth at 10 µM [3]: 82.9%
- inhibition of growth at 10 µM [4]: 67.9%
- inhibition of growth at 10 µM [5]: < 30%
- inhibition of growth at 10 µM [6]: 65.7%
- GI50 [7]: 6.8 µM
- LC50 [7]: > 100 µM
- TGI [7]: 92.7 µM
- CC50 [8]: 96.9 µM
- GI50 [8]: 23.7 µM
- TGI [8]: 98.7 µM
- inhibition of growth at 10 µM [9]: 90.2%
- inhibition of growth at 10 µM [10]: 99.4%
- inhibition of growth at 10 µM [11]: 80%
- inhibition of growth at 10 µM [12]: 82.1%
- inhibition of growth at 10 µM [13]: 81.8%
- GI50 [14]: 34.2 µM
- TGI [14]: > 100 µM
- CC50 [14, 52]: > 100 µM
- inhibition of growth at 10 µM [15]: 92.7%
- inhibition of growth at 10 µM [16]: 97.1%
- inhibition of growth at 10 µM [17]: 92.9%
- inhibition of growth at 10 µM [18]: 87.8%
- inhibition of growth at 10 µM [19]: 88.8%
- inhibition of growth at 10 µM [20]: 69.9%
- inhibition of growth at 10 µM [21]: 98.5%
- inhibition of growth at 10 µM [22]: 96.9%
- GI50 [23]: 28.9 µM
- TGI [23]: 88.9 µM
- CC50 [23, 52]: > 100 µM
- inhibition of growth at 10 µM [24]: 70.9%
- inhibition of growth at 10 µM [25]: 64.8%
- inhibition of growth at 10 µM [26]: 93%
- GI50 [27]: 26.9 µM
- LC50 [27]: > 100 µM
- TGI [27]: > 100 µM
- GI50 [28]: 26.9 µM
- TGI [28]: > 100 µM
- CC50 [28, 52]: > 100 µM
- IC50 [29]: 0.1 µM
- inhibition of growth at 10 µM [30]: 95.3%
- inhibition of growth at 10 µM [31]: 97%
- inhibition of growth at 10 µM [32]: 94.1%
- inhibition of growth at 10 µM [33]: 52.6%
- inhibition of growth at 10 µM [34]: 89.1%
- inhibition of growth at 10 µM [35]: 75.6%
- inhibition of growth at 10 µM [36]: 94.1%
- inhibition of growth at 10 µM [37]: 68%
- inhibition of growth at 10 µM [38]: 79.8%
- inhibition of growth at 10 µM [39]: 77%
- inhibition of growth at 10 µM [40]: 88.8%
- inhibition of growth at 10 µM [41]: 39.6%
- inhibition of growth at 10 µM [42]: 41%
- inhibition of growth at 10 µM [43]: 79.1%
- inhibition of growth at 10 µM [44]: 94.1%
- inhibition of growth at 10 µM [45]: 94.1%
- inhibition of growth at 10 µM [46]: 93.8%
- inhibition of growth at 10 µM [47]: 90.8%
- inhibition of growth at 10 µM [48]: 93.8%
- inhibition of growth at 10 µM [49]: 73.7%
- GI50 [50]: 37.8 µM
- TGI [50]: 90.2 µM
- CC50 [50, 52]: > 100 µM
- inhibition of growth at 10 µM [51]: 94.9%

From ChEMBL document CHEMBL3112482, “Nonclassical antifolates, part 5. Benzodiazepine analogs as a new class of DHFR inhibitors: synthesis, antitumor testing and molecular modeling study” (Eur J Med Chem, 2014)
